Experimental data pooled from the literature.
Protocols differ between the studies behind these lines.
SPHK1: Sphingosine kinase 1 (SPHK1, Homo sapiens, UniProt Q9NYA1)
EHMT1: Histone-lysine N-methyltransferase EHMT1 (EHMT1, Homo sapiens, UniProt Q9H9B1)
ADORA2A: Adenosine receptor A2a (ADORA2A, Homo sapiens, UniProt P29274)
CNR1: Cannabinoid receptor 1 (CNR1, Homo sapiens, UniProt P21554)
PARP1: Poly [ADP-ribose] polymerase 1 (PARP1, Homo sapiens, UniProt P09874)
PDE5A: cGMP-specific 3',5'-cyclic phosphodiesterase (PDE5A, Homo sapiens, UniProt O76074)
PIK3C2B: Phosphatidylinositol 4-phosphate 3-kinase C2 domain-containing subunit beta (PIK3C2B, Homo sapiens, UniProt O00750)
HRH4: Histamine H4 receptor (HRH4, Homo sapiens, UniProt Q9H3N8)
SCN9A: Sodium channel protein type 9 subunit alpha (SCN9A, Homo sapiens, UniProt Q15858)

SMILES | target | test | conditions | inhibition [%]
[H]/N=C(\N)N1CCC[C@H]1c1nc(-c2ccc(OCC=Cc3ccc(C(F)(F)F)cc3)c(C(F)(F)F)c2)no1 | SPHK1 | enzyme activity, inhibitor, radiometric | 1 µM | 20
O=C(O)c1cc(O)c2c(c1)[C@H]([C@H]1c3cc(C(=O)O)cc(O)c3C(=O)c3c(O[C@@H]4O[C@H](CO)[C@@H](O)[C@H](O)[C@H]4O)cccc31)c1cccc(O[C@@H]3O[C@H](CO)[C@@H](O)[C@H](O)[C@H]3O)c1C2=O | EHMT1 | cell-free assay | 10 µM | 16
CCCC=CCOc1ccc(-c2noc([C@@H]3CCCN3C(=N)N)n2)cc1C(F)(F)F | SPHK1 | enzyme activity, inhibitor, radiometric | 1 µM | 12
CC(C)(C)OC(=O)N1CCN(Cc2ccc3oc(-c4ccco4)nc3c2)CC1 | ADORA2A | ligand displacement, radioligand | 10 µM, cell membranes | 15
O=C(c1ccc(F)cc1)N(Cc1ccccc1)C1CCCCC1 | CNR1 | cell-free assay | 10 µM | 18
Oc1ccc(N2CCN(Cc3ccc4oc(-c5ccco5)nc4c3)CC2)cc1 | ADORA2A | ligand displacement, radioligand | 10 µM, cell membranes | 11
Nc1ccc2c(c1)CCCn1nnnc1-2 | PARP1 | enzyme activity, inhibitor | 10 µM | 31
COc1cc(NC(C)=O)c(Cl)cc1C(=O)Nc1nccs1 | CNR1 | cell-free assay | 10 µM | 11.8
CCN1C(=O)[C@H]2Cc3c([nH]c4ccccc34)[C@@H](c3ccc(OC)c(OC)c3)N2C1=O | PDE5A | enzyme activity, inhibitor, FP | 50 µM | 78
O=C1c2c(O)cccc2Cc2cccc(O)c21 | EHMT1 | cell-free assay | 10 µM | 10
Oc1cccc(Nc2nc(-c3ccc(F)cc3F)cs2)c1 | ADORA2A | cell-free assay | 10 µM | 76
COc1ccc(F)cc1C(=O)NCc1ccc(-c2nn([C@@H](C)C(F)(F)F)c(N)c2C(N)=O)cc1 | Mitogen-activated protein kinase kinase kinase 3 (MAP3K3, Homo sapiens, UniProt Q99759) | target engagement in cells, inhibitor, chemoproteomics | 0.1 µM | 26.3
O=C(CSc1nc2nccnc2c(=O)n1CCc1ccccc1)Nc1nccs1 | PIK3C2B | enzyme activity, inhibitor | 10 µM | 68
[H]/N=C(\N)N1CCC[C@H]1c1nc(-c2ccc(OCC=Cc3cccc(C(F)(F)F)c3)c(C(F)(F)F)c2)no1 | SPHK1 | enzyme activity, inhibitor, radiometric | 1 µM | 0
N#Cc1cc(Cn2c(N3CCCC3)nc3ccccc32)ccc1F | HRH4 | ligand displacement | 10 µM | -16
CN(C)C1CCN(CC#Cc2nn(C3CCCC3)c3nc(NCc4ccccc4)ncc23)C1 (stereo not drawn) | Aurora kinase B (AURKB, Homo sapiens, UniProt Q96GD4) | enzyme activity, inhibitor, FRET | 10 µM | 51
CN1CCN(CCCOc2ccc(=O)n(-c3ccc(Cl)c(Cl)c3)n2)CC1 | SCN9A | ligand displacement | 1 µM | 20.5
COc1ccc(-c2nc3cc(CN4CCCCC4)ccc3o2)cc1OC | ADORA2A | ligand displacement, radioligand | 10 µM, cell membranes | 18
Nc1ccc(-c2ccncc2)cc1NC(=O)N1CCCC1 | CNR1 | ligand displacement, radioligand | 10 µM | 15
COC(=O)[C@@H]1Cc2c([nH]c3ccccc23)[C@@H](c2cccnc2)N1 | PDE5A | enzyme activity, inhibitor, FP | 50 µM | 41
C=CCN1C(=O)[C@H]2Cc3c([nH]c4ccccc34)[C@H](c3ccc(Br)s3)N2C1=O | PDE5A | enzyme activity, inhibitor, FP | 10 µM | 67
N=C(N)N1CCC[C@H]1c1nc(-c2ccc(CCc3ccc(C(F)(F)F)cc3)c(C(F)(F)F)c2)no1 | SPHK1 | enzyme activity, inhibitor, radiometric | 1 µM | 12
Cn1cncc1C1=CN(c2ncnc3[nH]cnc23)CCS1 | Interleukin-1 receptor-associated kinase-like 2 (IRAK2, Homo sapiens, UniProt O43187) | enzyme activity, inhibitor, radiometric | 2 µM | 85

SMILES | target | test | conditions | inhibition [%]
COc1ccc([C@H]2c3[nH]c4ccccc4c3C[C@H]3C(=O)N(C(C)(C)C)C(=O)N23)cc1OC | PDE5A | enzyme activity, inhibitor, FP | 50 µM | 58
Cc1cc(O)c(C=O)c2c1C(=O)Oc1c(C)c(O)c3c(c1O2)C(O)OC3=O (stereo not drawn) | EHMT1 | cell-free assay | 10 µM | -4
COC(=O)[C@@H]1Cc2c([nH]c3ccccc23)[C@@H](c2ccc(OC)c(OC)c2)N1C(=O)CCl | PDE5A | enzyme activity, inhibitor, FP | 50 µM | 22
CCCNc1nc2ccccc2n1Cc1ccc(Cl)cc1 | HRH4 | ligand displacement | 10 µM | -8.89
CC(C)(C)N1C(=O)[C@@H]2Cc3c([nH]c4ccccc34)[C@H](c3cccnc3)N2C1=O | PDE5A | enzyme activity, inhibitor, FP | 50 µM | 45
CCCCc1ccc(CCc2ccc(-c3noc([C@@H]4CCCN4C(=N)N)n3)cc2C(F)(F)F)cc1 | SPHK1 | enzyme activity, inhibitor, radiometric | 1 µM | 6
O=C(c1ccc(Cl)cc1)N(Cc1ccccc1)C1CCCCC1 | CNR1 | cell-free assay | 10 µM | 11.1
Cc1cc(-c2ccc(/N=N/c3ccc4c(S(=O)(=O)O)cc(S(=O)(=O)O)c(N)c4c3O)c(C)c2)ccc1/N=N/c1ccc2c(S(=O)(=O)O)cc(S(=O)(=O)O)c(N)c2c1O | EHMT1 | cell-free assay | 10 µM | 48
CCN(c1cc(C#CCN2CCOCC2)cc(C(=O)NCc2c(C)cc(C)[nH]c2=O)c1C)[C@H]1CC[C@H](N(C)CCOC)CC1 | EHMT1 | enzyme activity, inhibitor | 1 µM | 9
Ic1cccc2cnccc12 | CNR1 | ligand displacement, radioligand | 10 µM | 3
COc1cccc2nc(-c3ccc(C(=O)N4CCN(C(=O)C5CC5)CC4)cc3F)[nH]c(=O)c12 | PARP1 | enzyme activity, inhibitor, ELISA | 10 µM | 56
c1coc(-c2nc3cc(CN4CCNCC4)ccc3o2)c1 | ADORA2A | ligand displacement, radioligand | 10 µM, cell membranes | 15
CCN1C(=O)[C@H]2Cc3c([nH]c4ccccc34)[C@H](c3cccnc3)N2C1=O | PDE5A | enzyme activity, inhibitor, FP | 50 µM | 58
CS(=O)(=O)Nc1cccc(-c2csc(NC(=O)CSc3nc4nccnc4c(=O)n3CCc3ccccc3)n2)c1 | PIK3C2B | enzyme activity, inhibitor | 10 µM | 19
COc1ccc(-c2nc3cc(CCCN4CCN(c5ccccc5)CC4)ccc3o2)cc1OC | ADORA2A | ligand displacement, radioligand | 10 µM, cell membranes | 11
CN(C)c1ccc2nc3ccc(=[N+](C)C)cc-3sc2c1 | EHMT1 | cell-free assay | 10 µM | 30
O=C(Nc1ccc(S(=O)(=O)N2CCC(Cl)CC2)cc1)c1ccc([N+](=O)[O-])o1 | Kappa-type opioid receptor (OPRK1, Homo sapiens, UniProt P41145) | cell-free assay | 10 µM | 7
CC(C)(C)c1ccc(CCc2ccc(-c3noc([C@@H]4CCCN4C(=N)N)n3)cc2C(F)(F)F)cc1 | SPHK1 | enzyme activity, inhibitor, radiometric | 1 µM | 17
CSCCC(NC=O)C(=O)NC(C)C(=O)O (stereo not drawn) | EHMT1 | cell-free assay | 10 µM | 0
CC(C)CCn1c(SCC(=O)Nc2ccccc2C(F)(F)F)nc2nccnc2c1=O | PIK3C2B | enzyme activity, inhibitor | 10 µM | 23
[H]/N=C(/N)N1CCC[C@H]1c1nc(-c2ccc(OCCC=CCCCC)c(C(F)(F)F)c2)no1 | SPHK1 | enzyme activity, inhibitor, radiometric | 1 µM | 4
COc1ccc(-n2nc(OCCCN3CCCCC3)ccc2=O)cc1 | SCN9A | ligand displacement | 1 µM | 32.1
